Measurements reported in ChEMBL document CHEMBL2021883, “Amino acid, dipeptide and pseudodipeptide conjugates of ring-substituted 8-aminoquinolines: synthesis and evaluation of anti-infective, β-haematin inhibition and cytotoxic activities” (Eur J Med Chem, 2012).
≈ marks a conversion by molar mass, not a printed value. Calls of active or inactive are those of the source. Unless noted, no cut-off for these calls is given here.

Columns and labels:
Leishmania donovani = experiment: Antileishmanial activity against Leishmania donovani promastigote by Alamar Blue assay; type: functional, organism-based
Vero = experiment: Cytotoxicity against african green monkey Vero cells upto 23.8 […] by neutral dye assay; type: cell-based, Chlorocebus sabaeus
Summary of the method: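 Vero monkey kidney cells were exposed to compound up to a highest concentration of 23.8, with viability read by neutral red uptake.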

Plasmodium falciparum [1] = experiment: Antimalarial activity against chloroquine-resistant Plasmodium falciparum W2 assessed as plasmodial LDH activity; type: functional, organism-based
Staphylococcus aureus [2] = experiment: Antimicrobial activity against Staphylococcus aureus ATCC 29213 by CLSI method; type: functional, organism-based
Plasmodium falciparum [3] = experiment: Antimalarial activity against chloroquine-sensitive Plasmodium falciparum D6 assessed as plasmodial LDH activity; type: functional, organism-based
[4] = Inhibition of beta-hematin formation; type: functional
Escherichia coli = experiment: Antimicrobial activity against Escherichia coli ATCC 35218 by CLSI method; type: functional, organism-based
[5] = system: Mycobacterium intracellulare; experiment: Antimicrobial activity against Mycobacterium intracellulare ATCC 23068 by Franzblau method; type: functional, organism-based
Staphylococcus aureus [6] = experiment: Antimicrobial activity against methicillin-resistant Staphylococcus aureus ATCC 43300 by CLSI method; type: functional, organism-based
Pseudomonas aeruginosa = experiment: Antimicrobial activity against Pseudomonas aeruginosa ATCC 27853 by CLSI method; type: functional, organism-based
Summary of the method: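 Antibacterial testing used CLSI/NCCLS broth dilution for aerobically growing bacteria, with 20 as the highest test concentration.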

Aspergillus fumigatus = experiment: Antifungal activity against Aspergillus fumigatus; type: functional, organism-based
Summary of the method: (§1)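 Yeasts and A. fumigatus were tested by broth microdilution following the NCCLS antifungal standards. The highest test concentration was 20.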

Candida albicans [7] = experiment: Fungicidal activity against Candida albicans at 20 ug/ml; type: functional, organism-based
Summary of the method: (§2)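 Broth dilution antifungal testing followed the NCCLS reference method for yeasts, with 20 as the highest test concentration. MIC was the lowest concentration with no detectable growth. MFC was the lowest concentration killing the organism.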

Cryptococcus neoformans = experiment: Antifungal activity against Cryptococcus neoformans; type: functional, organism-based; summary of the method: as §1
Candida albicans [8] = experiment: Antifungal activity against Candida albicans at 20 ug/ml; type: functional, organism-based; summary of the method: as §2

Row | MIC [5] [µg/mL] | Compound | IC90 (Leishmania donovani; Leishmania donovani) [µg/mL] | IC50 (Vero) | IC50 (Plasmodium falciparum [1]) | IC50 (Leishmania donovani) | IC90 (Leishmania donovani) | Activity (Staphylococcus aureus [2]) | IC50 (Plasmodium falciparum [3]) | IC50 [4] [mM] | Activity (Escherichia coli) | Activity [5] | Activity (Staphylococcus aureus [6]) | Activity (Pseudomonas aeruginosa) | Activity (Aspergillus fumigatus) | Activity (Candida albicans [7]) | IC50 (Cryptococcus neoformans) [µg/mL] | MFC (Cryptococcus neoformans) [µg/mL] | MIC (Cryptococcus neoformans) [µg/mL] | Activity (Candida albicans [8]) | IC50 (Leishmania donovani; Leishmania donovani, read-out: IC50) [µg/mL]
1 |  | N=C(N)c1ccc(OCCCCCOc2ccc(C(=N)N)cc2)cc1 [PENTAMIDINE] | 3.8 (≈ 11.2 µM) |  |  |  |  |  |  |  |  |  |  |  |  |  |  |  |  |  | 
2 |  | COc1cc(NC(C)CCCNC(=O)NCCCC[C@H](N)C(=O)O)c2nc(C(C)(C)C)ccc2c1 (stereo not given in full) |  | Non-toxic | Not Active | Not Active | inactive | inactive | Not Active | > 1 | inactive | inactive | inactive | inactive |  |  |  |  |  |  | 
3 | 0.63 (≈ 1.9 µM) | O=C(O)c1cn(C2CC2)c2cc(N3CCNCC3)c(F)cc2c1=O [CIPROFLOXACIN] |  |  |  |  |  |  |  |  |  |  |  |  |  |  |  |  |  |  | 
4 |  | COc1cc(NC(C)CCCNC(=O)CC[C@H](NC(=O)[C@@H](N)CCCCN)C(=O)O)c2ncccc2c1 (stereo not given in full) |  | Non-toxic | Not Active | Not Active | inactive | inactive | Not Active |  | inactive | inactive | inactive | inactive |  |  |  |  |  |  | 
5 |  | COc1cc(NC(C)CCCNC(=O)NCCC[C@@H](N)C(=O)O)c2ncccc2c1 (stereo not given in full) |  | Non-toxic | Not Active | Not Active | inactive | inactive | Not Active | > 1 | inactive | inactive | inactive | inactive |  |  |  |  |  |  | 
6 |  | COc1cc(NC(C)CCCNC(=O)CC[C@H](NC(=O)[C@@H](N)CCCN)C(=O)O)c2nc(C(C)(C)C)ccc2c1 (stereo not given in full) |  | Non-toxic | Not Active | Not Active | inactive | inactive | Not Active | > 1 | inactive | inactive | inactive | inactive | inactive | inactive | 15 (≈ 26.8 µM) | 20 (≈ 35.8 µM) | 20 (≈ 35.8 µM) | inactive | 
7 |  | COc1cc(NC(C)CCCNC(=O)CC[C@H](NC(=O)[C@@H](N)CCCN)C(=O)O)c2ncccc2c1 (stereo not given in full) |  | Non-toxic | Not Active | Not Active | inactive | inactive | Not Active | > 1 | inactive | inactive | inactive | inactive |  |  |  |  |  |  | 
8 |  | COc1cc(NC(C)CCCNC(=O)CC[C@@H](NC(=O)[C@H](N)CCCCN)C(=O)O)c2ncccc2c1 (stereo not given in full) | 36 (≈ 69.7 µM) | Non-toxic | Not Active |  |  | inactive | Not Active | > 1 | inactive | inactive | inactive | inactive |  |  |  |  |  |  | 20.1 (≈ 38.9 µM)
9 |  | COc1cc(NC(C)CCCNC(=O)C[C@H](NC(=O)[C@@H](N)CCCN)C(=O)O)c2ncccc2c1 (stereo not given in full) |  |  |  |  |  | inactive |  |  | inactive | inactive | inactive | inactive |  |  |  |  |  |  | 
10 |  | COc1cc(NC(C)CCCNC(=O)C[C@@H](NC(=O)[C@H](N)CCCCN)C(=O)O)c2nc(C(C)(C)C)ccc2c1 (stereo not given in full) |  | Non-toxic | Not Active | Not Active | inactive | inactive | Not Active | > 1 | inactive | inactive | inactive | inactive |  |  |  |  |  |  | 
11 |  | COc1cc(NC(C)CCCN)c2ncccc2c1 (stereo not given) [PRIMAQUINE] |  | Non-toxic |  |  | inactive |  |  | > 1 |  |  |  |  |  |  |  |  |  |  | 
12 |  | COc1cc(NC(C)CCCNC(=O)C[C@@H](NC(=O)[C@H](N)CCCN)C(=O)O)c2ncccc2c1 (stereo not given in full) |  | Non-toxic | Not Active | Not Active | inactive | inactive | Not Active | > 1 | inactive | inactive | inactive | inactive | inactive | inactive | 7 (≈ 14.3 µM) | 10 (≈ 20.5 µM) | 10 (≈ 20.5 µM) | inactive | 
13 |  | COc1cc(NC(C)CCCNC(=O)CC[C@@H](NC(=O)[C@H](N)CCCNC(=N)N)C(=O)O)c2nc(C(C)(C)C)ccc2c1 (stereo not given in full) |  | Non-toxic | Not Active | Not Active | inactive | inactive | Not Active | > 1 | inactive | inactive | inactive | inactive |  |  |  |  |  |  | 
14 |  | COc1cc(NC(C)CCCNC(=O)CC[C@@H](NC(=O)[C@H](N)CCCN)C(=O)O)c2ncccc2c1 (stereo not given in full) |  | Non-toxic | Not Active | Not Active | inactive | inactive | Not Active | > 1 | inactive | inactive | inactive | inactive |  |  |  |  |  |  | 
15 |  | COc1cc(NC(C)CCCNC(=O)NCCCC[C@H](N)C(=O)O)c2ncccc2c1 (stereo not given in full) |  | Non-toxic | Not Active | Not Active | inactive | inactive | Not Active | > 1 | inactive | inactive | inactive | inactive |  |  |  |  |  |  | 
16 |  | COc1cc(NC(C)CCCNC(=O)CC[C@@H](NC(=O)[C@H](N)CCCN)C(=O)O)c2nc(C(C)(C)C)ccc2c1 (stereo not given in full) |  | Non-toxic | Not Active | Not Active | inactive | inactive | Not Active | > 1 | inactive | inactive | inactive | inactive |  |  |  |  |  |  | 
17 |  | COc1cc(NC(C)CCCNC(=O)CC[C@@H](NC(=O)[C@H](N)CCCNC(=N)N)C(=O)O)c2ncccc2c1 (stereo not given in full) |  | Non-toxic | Not Active | Not Active | inactive | inactive | Not Active | > 1 | inactive | inactive | inactive | inactive |  |  |  |  |  |  | 
18 |  | COc1cc(NC(C)CCCN)c2nc(C(C)(C)C)ccc2c1 (stereo not given) |  |  |  |  |  |  |  | 0.0029 |  |  |  |  |  |  |  |  |  |  | 
